Most compounds without a hit are left out; they make up all but 2.9% or so of the library.
Apaf1 inhib – inhibitors of human Apaf-1 apoptosome | O14727 | reconstituted apoptosome caspase-3 activity, DEVD-Rh110 fluorescence | inhibition, % at 20 µM | hit rate 0.71% among 330,000; active means inhibition of at least 40% at 20 µM;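 further: plate controls were DMSO wells for no effect and DEVD-CHO caspase inhibitor wells for full effect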
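Material: cell-free apoptosome with Apaf-1, procaspase-3 and caspase-9; Buffer or medium: Hepes pH 7.5 with detergent and BSA; Reagent: cytochrome c trigger plus (Z-DEVD)2-Rh110 caspase-3 substrate; Times: compound with Apaf-1, dATP, procaspase-3 30 min, then 50 min reaction, room temperature; Technique: Rh110 fluorescence intensity.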
MEKK2 WT-MEK5 – raises or lowers MEK5 binding to wildtype human MEKK2 PB1 domain; binding response (% of control), % at 10 µM; AID 1531; bead flow cytometry, Alexa488-MEK5 binding to MEKK2 WT; actives lie on both sides; Q9Y2U5; hit rate 1.1% among 290,000; in the data active means binding response below about 67% or above about 130%
MEKK3 PB1 HTS – raises or lowers MEK5 binding to the human MEKK3 PB1 domain; Q99759; bead-based flow cytometry, Alexa488-MEK5 binding to MEKK3; actives lie on both sides; 0 = blocked by unlabeled MEK5, 100 = vehicle; binding response (% of control), % at 10 µM; hit rate 1.4% among 290,000; AID 1529;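 active means binding response more than 3 SD above or below the average of its plate-row segment, actives on both sides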;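 further: Alexa488 bead fluorescence after subtracting the streptavidin-only scavenger bead signal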
Target sequence (Q99759 whole entry, looked up, the tested form may be a part): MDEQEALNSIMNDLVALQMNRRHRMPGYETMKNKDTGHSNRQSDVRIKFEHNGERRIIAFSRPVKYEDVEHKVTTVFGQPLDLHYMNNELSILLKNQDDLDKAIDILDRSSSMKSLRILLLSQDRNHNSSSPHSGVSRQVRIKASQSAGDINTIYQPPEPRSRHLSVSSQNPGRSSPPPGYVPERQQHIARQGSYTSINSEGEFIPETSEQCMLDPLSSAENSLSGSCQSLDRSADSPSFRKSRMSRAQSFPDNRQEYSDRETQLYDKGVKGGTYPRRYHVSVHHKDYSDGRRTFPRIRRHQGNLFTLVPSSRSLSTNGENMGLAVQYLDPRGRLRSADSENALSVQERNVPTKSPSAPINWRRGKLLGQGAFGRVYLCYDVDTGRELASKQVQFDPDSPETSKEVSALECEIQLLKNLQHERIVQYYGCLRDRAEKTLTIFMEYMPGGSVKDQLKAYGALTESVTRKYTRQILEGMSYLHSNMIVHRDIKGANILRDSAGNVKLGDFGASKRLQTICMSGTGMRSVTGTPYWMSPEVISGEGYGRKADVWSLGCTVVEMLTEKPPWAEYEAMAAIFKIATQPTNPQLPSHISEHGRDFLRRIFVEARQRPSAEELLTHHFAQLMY
MEKK2mut PB1 HTS – signal of MEK5 binding to mutant human MEKK2 PB1 domain. bead flow cytometry, Alexa488-MEK5 binding to MEKK2 mutant. percent response, % at 10 µM. hit rate 0.35% among 290,000. AID 1530; in the data active means percent response above about 24%, passing the limit was not always enough
UBC13 inh – blocks human UBC13 polyubiquitin chain formation; AID 485273; P61088; TR-FRET; inhibition, % at 20 µM; hit rate 0.47% among 330,000; in the data active means inhibition above about 45%, passing the limit was not always enough
MEKK2wt confirm – raises or lowers MEK5 binding to wildtype human MEKK2, retest. bead flow cytometry, Alexa488-MEK5 binding to MEKK2 WT; actives lie on both sides. shares compounds with MEKK3 PB1 HTS. binding response (% of control), % at 10 µM. hit rate 2.4% among 5,900; in the data active means binding response below about 16% or above about 210%; inactive means in between
MEKK2mut confirm – signal of MEK5 binding to mutant human MEKK2, retest. hit rate 2% among 5,900. bead flow cytometry, Alexa488-MEK5 binding to MEKK2 mutant. AID 1893. shares compounds with MEKK3 PB1 HTS. percent response, % at 10 µM; in the data active means percent response mostly above about 71%, no sharp cut-off; inactive means mostly below about 38%;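 further: higher means compound restores mutant binding toward wildtype level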
MEKK3 confirm – confirmation of inhibitors of MEK5 binding to human MEKK3; shares compounds with MEKK3 PB1 HTS; AID 1894; binding response (% of control), % at 10 µM; hit rate 1.8% among 5,900; bead flow cytometry, Alexa488-MEK5 binding to MEKK3; stronger effect = lower value;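 active means binding response below 72% of control, or above a set upper limit, though filed actives all read lower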;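 further: 100% = DMSO only wells and 0% = binding blocked by excess unlabeled MEK5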
* = called active by the depositor; x = no result given; [ ] = remark or other dose.

SMILES	Apaf1 inhib	MEKK2 WT-MEK5	MEKK3 PB1 HTS	MEKK2mut PB1 HTS	UBC13 inh	MEKK2wt confirm	MEKK2mut confirm	MEKK3 confirm
COc1ccc2c(c1)-c1nc(/N=C/c3ccccc3O)sc1CC2	40	101	104	50	-8	x	x	x
O=C(O)/C=C/C(=O)OC1CC2CCC1C2 (stereo not given)	9	117	134*	29	-3	105	8	105
Cc1ccsc1C1CC(=O)OC2=C1C(=O)CC(C)(C)C2 (stereo not given)	-5	98	101	5	4	x	x	x
CCS(=O)(=O)N1CCN=C1SCc1cccnc1	10	101	101	3	-10	x	x	x
N=c1oc2ccccc2cc1-c1nc(-c2ccccc2)cs1	23	88	99	-2	11	x	x	x
CCOc1ccc(/C(O)=C2\C(=O)C(=O)N(c3cc(C)on3)C2c2ccccc2OC)cc1 (stereo not given)	10	2.0*[inhibitor]	2.0*[inhibitor]	-31	-22	110	8	107
O=C(Nc1nc2c(s1)CN(Cc1ccccc1)CC2)C1CCC1	9	116	110	2	3	x	x	x
Cc1ccc(S(=O)(=O)Nc2ccc(NC(=O)Nc3cccc(C(F)(F)F)c3)cc2)cc1	30	171*	109	54*	-16	176	36	97
COc1cc(CCCN2C(=O)C(=O)NC[C@@H]2C(C)O)cc(OC)c1OC (stereo not given in full)	-6	2.0*[inhibitor]	2.0*[inhibitor]	4	-2	102	-4	97
Oc1ccc(-n2cnnn2)cc1	-2	77	71*[inhibitor]	-5	3	104	9	105
FC(F)(F)c1ccc(C2[C@H]3CN(Cc4ccc(-c5ccccc5)cc4)[C@H](c4ccccc4)C34CC2(c2ccccc2)C4)cc1 (stereo not given in full)	30	96	96	5	-9	x	x	x
O=C(O)C(Cc1ccccc1)N1C(=O)/C(=C/C=C/c2ccco2)SC1=S (stereo not given)	x	40*[inhibitor]	37*[inhibitor]	-16	x	89	-5	97
Cc1cc2c(=O)n(CC(=O)N3CCN(c4ccccc4)CC3)cnc2s1	11	105	105	3	-4	x	x	x
CN(CCC1CCCCO1)C(=O)CCc1nnc(C2CCCCC2)o1 (stereo not given)	-11	88	90	-9	9	x	x	x
CCOc1ccc(NC(=O)c2ccc(NS(=O)(=O)c3cccs3)cc2)cc1	2	97	100	-1	-3	x	x	x
Cc1ccc(C(=O)OCN2C(=O)c3ccccc3C2=O)o1	5	x	x	x	2	x	x	x
COc1cccc(NC(=O)CSc2nnc(-c3ccc(C)cc3)o2)c1	0	84	82*[inhibitor]	-6	-1	104	3	102
COc1ccc(CCC(=O)N2CCCSC2=Nc2ccc(C(C)=O)cc2)cc1	9	87	97	-13	11	x	x	x
N#C/C(=C\c1ccccc1[N+](=O)[O-])C(=O)NC1CCCCC1	2	47*[inhibitor]	40*[inhibitor]	-17	8	97	-6	99
C=CCN1C(=O)/C(=C2/Sc3ccccc3N2CC)SC1=S	-1	97	100	0	-11	x	x	x
CN1CCN(c2ccc(Cl)cc2NC(=O)c2ccc(S(=O)(=O)N(C)C)cc2)CC1	-7	136*	109	15	2	114	10	100
COc1ccc(CCNC(=O)CC(Cc2ccc(C)cc2)C(=O)O)cc1OC (stereo not given)	0	104	102	0	4	x	x	x
Cc1cc(N/N=C/c2ccc(Cl)cc2)nc(NCc2ccccc2)n1	24	186*	107	54*	14	173	51	110
COc1ccc(C(=O)N(CC2CCCO2)C(C(=O)NCCC(C)C)c2ccc(C)cc2)cc1OC (stereo not given)	12	111	132*	2	-2	90	1	94
CCc1ccc(OCC(=O)Oc2ccc([N+](=O)[O-])cc2)cc1	4	50*[inhibitor]	39*[inhibitor]	-15	-12	110	12	105
SMILES	Apaf1 inhib	MEKK2 WT-MEK5	MEKK3 PB1 HTS	MEKK2mut PB1 HTS	UBC13 inh	MEKK2wt confirm	MEKK2mut confirm	MEKK3 confirm
Cc1ccc(C(C)n2cc(C(=O)NCc3ccncc3)nn2)cc1 (stereo not given)	-2	0.0*[inhibitor]	1.0*[inhibitor]	-9	7	101	-4	104
Cc1ccc(NC(=O)c2ccc(NCc3ccco3)c([N+](=O)[O-])c2)cc1Cl	-9	109	103	14	-50	x	x	x
c1ccc(-c2cc(-c3nnc4n3N=C(c3ccc5ccccc5c3)CS4)[nH]n2)cc1	17	71*[inhibitor]	107	-1	-21	75	-17	98
Nc1cc(=O)[nH]c(SCC(=O)Nc2ccc(Oc3ccccc3)cc2)n1	7	94	96	1	-4	x	x	x
CCc1cccc(CC)c1NC(=O)COC(=O)c1ccccc1-c1nc2ccccc2s1	28	72	48*[inhibitor]	-2	5	93	-6	102
CC(Sc1nnc(Cc2ccc3c(c2)OCO3)o1)C(N)=O (stereo not given)	-11	116	133*	5	2	101	-4	99
CC1=C(C#N)C(=O)NC(=O)/C1=C/c1ccc(-c2ccc(S(N)(=O)=O)cc2)o1	-6	3.0*[inhibitor]	7.0*[inhibitor]	-13	-8	82	-12	88
COc1ccccc1-n1nnnc1SCC(=O)N(C)C1CCS(=O)(=O)C1 (stereo not given)	23	x	x	x	-8	x	x	x
CN1CCN(CC(=O)N2c3ccccc3C(C)(c3ccc(Cl)cc3)CC2(C)C)CC1 (stereo not given)	5	112	105	27*	19	111	-1	100
Cc1nc2ccccc2c(-c2ccccc2)c1CC(=O)O	-5	114	168*	3	1	111	2	105
Cc1cc(NC(=O)CCc2ccccc2)c([N+](=O)[O-])cc1C	8	97	100	-2	2	x	x	x
CN(C)S(=O)(=O)c1ccc(N2CCCC2)c(C(=O)Nc2ccccc2OC(F)F)c1	0	104	104	0	-6	x	x	x
Cc1cccc(/N=C/c2sc3ccccc3c2O)n1	5	101	97	-1	-46	x	x	x
CSc1nc2c(c(=O)[nH]1)C(c1ccccc1)C1=C(CC(C)(C)CC1=O)N2 (stereo not given)	6	121	131*	4	12	104	4	111
CCOc1cc(CNCCO)cc(Br)c1OCc1ccc(Cl)cc1	15	x	x	x	37	x	x	x
O=C(O)C1CCN(S(=O)(=O)c2ccc(N3CCOCC3)c([N+](=O)[O-])c2)CC1	-3	96	103	-5	1	x	x	x
Oc1ccccc1CNc1cnc2ccccc2c1	-9	-5.0*[inhibitor]	101	-1	15	101	6	103
